According to ChEMBL document CHEMBL3804761, “Synthesis of a stable and orally bioavailable englerin analogue” (Bioorg Med Chem Lett, 2016):

Experiments:
Assay type in all cases: functional
[1] = Growth inhibition of human MOLT4 cells incubated for 48 hrs by sulforhodamine B assay; details: MOLT-4, 48 h; for TGI: read-out: pTGI (converted)
Method in brief: (§1)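 NCI 60-cell-line panel, standard protocol. Cells exposed to compound for two days, growth read by sulforhodamine B staining. Tested at five 10-fold dilutions, top concentration 100 µM, to give dose-response curves.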

[2] = system: Malme-3M; assay: Growth inhibition of human MALME-3M cells assessed as cell growth at 10 uM incubated for 48 hrs by sulforhodamine B assay relative to control; details: read-out: Activity
Method in brief: (§2)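 Run in the standard NCI 60-cell-line screen. Cells were exposed to drug for two days, and the read-out was sulforhodamine B staining. Compound was tested at a single final concentration of 10 µM in every line, and results are reported as growth percent.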

[3] = system: T47D; assay: Growth inhibition of human T47D cells incubated for 48 hrs by sulforhodamine B assay; details: for CC50: read-out: pLC50 (the source's name) (converted); for TGI: read-out: pTGI (converted)
Method in brief: (§3)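 Tested in the standard NCI 60-cell-line protocol with two-day drug exposure and a sulforhodamine B endpoint. Compounds were first screened at a single final concentration of 10 µM, reported as growth percent. They were then run as five 10-fold dilutions starting from a high concentration of 100 µM to give dose-response curves.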

[4] = Growth inhibition of human HOP62 cells assessed as cell growth at 10 uM incubated for 48 hrs by sulforhodamine B assay relative to control; details: HOP-62, 48 h, read-out: Activity; method in brief: as §2
[5] = Growth inhibition of human RPMI8226 cells assessed as cell growth at 10 uM incubated for 48 hrs by sulforhodamine B assay relative to control; details: RPMI-8226, 48 h, read-out: Activity; method in brief: as §2
[6] = Growth inhibition of human TK10 cells assessed as cell growth at 10 uM incubated for 48 hrs by sulforhodamine B assay relative to control; details: TK-10, 48 h, read-out: Activity
Method in brief: (§4)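 NCI 60-cell line standard protocol, one-dose screen: single final concentration 10 µM, 2-day drug exposure, sulforhodamine B (SRB) endpoint; read-out is growth percent relative to untreated control.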

[7] = system: 786-0; assay: Growth inhibition of human 786-0 cells incubated for 48 hrs by sulforhodamine B assay; details: 786-0, 48 h; for TGI: read-out: pTGI (converted); method in brief: as §1
[8] = Growth inhibition of human HL-60(TB) cells incubated for 48 hrs by sulforhodamine B assay; details: HL-60, 48 h; for CC50: read-out: pLC50 (the source's name) (converted); for TGI: read-out: pTGI (converted); method in brief: as §1
[9] = Growth inhibition of human UO31 cells assessed as cell growth at 10 uM incubated for 48 hrs by sulforhodamine B assay relative to control; details: UO-31, 48 h, read-out: Activity; method in brief: as §4
[10] = Growth inhibition of human SF295 cells assessed as cell growth at 10 uM incubated for 48 hrs by sulforhodamine B assay relative to control; details: SF-295, 48 h, read-out: Activity; method in brief: as §2
[11] = system: SN12C; assay: Growth inhibition of human SN12C cells assessed as cell growth at 10 uM incubated for 48 hrs by sulforhodamine B assay relative to control; details: read-out: Activity; method in brief: as §2
[12] = Growth inhibition of human Hs 578T cells assessed as cell growth at 10 uM incubated for 48 hrs by sulforhodamine B assay relative to control; details: read-out: Activity
[13] = system: KM12; assay: Growth inhibition of human KM12 cells incubated for 48 hrs by sulforhodamine B assay; details: KM12, 48 h; for TGI: read-out: pTGI (converted); method in brief: as §1
[14] = Growth inhibition of human COLO205 cells incubated for 48 hrs by sulforhodamine B assay; details: COLO 205, 48 h; for CC50: read-out: pLC50 (the source's name) (converted); for TGI: read-out: pTGI (converted); method in brief: as §1
[15] = system: HT-29; assay: Growth inhibition of human HT-29 cells assessed as cell growth at 10 uM incubated for 48 hrs by sulforhodamine B assay relative to control; details: HT-29, 48 h, read-out: Activity; method in brief: as §2
[16] = Growth inhibition of human SNB19 cells incubated for 48 hrs by sulforhodamine B assay; details: SNB-19, 48 h; for CC50: read-out: pLC50 (the source's name) (converted); for TGI: read-out: pTGI (converted); method in brief: as §3
[17] = Growth inhibition of human HCT15 cells incubated for 48 hrs by sulforhodamine B assay; details: HCT-15, 48 h; for TGI: read-out: pTGI (converted); method in brief: as §1
[18] = system: SK-MEL-5; assay: Growth inhibition of human SK-MEL-5 cells incubated for 48 hrs by sulforhodamine B assay; details: SK-MEL-5, 48 h; for TGI: read-out: pTGI (converted); method in brief: as §1
[19] = Growth inhibition of human UACC257 cells assessed as cell growth at 10 uM incubated for 48 hrs by sulforhodamine B assay relative to control; details: UACC-257, 48 h, read-out: Activity; method in brief: as §4
[20] = Growth inhibition of human PC3 cells incubated for 48 hrs by sulforhodamine B assay; details: PC-3, 48 h; for CC50: read-out: pLC50 (the source's name) (converted); for TGI: read-out: pTGI (converted); method in brief: as §1
[21] = Growth inhibition of human RPMI8226 cells incubated for 48 hrs by sulforhodamine B assay; details: RPMI-8226, 48 h; for CC50: read-out: pLC50 (the source's name) (converted); for TGI: read-out: pTGI (converted); method in brief: as §1
[22] = Growth inhibition of human DU145 cells incubated for 48 hrs by sulforhodamine B assay; details: DU-145, 48 h; for CC50: read-out: pLC50 (the source's name) (converted); for TGI: read-out: pTGI (converted); method in brief: as §1
[23] = system: SK-MEL-2; assay: Growth inhibition of human SK-MEL-2 cells assessed as cell growth at 10 uM incubated for 48 hrs by sulforhodamine B assay relative to control; details: SK-MEL-2, 48 h, read-out: Activity; method in brief: as §2
[24] = system: NCI-H226; assay: Growth inhibition of human NCI-H226 cells incubated for 48 hrs by sulforhodamine B assay; details: NCI-H226, 48 h; for TGI: read-out: pTGI (converted); method in brief: as §1
[25] = Growth inhibition of human HCT116 cells assessed as cell growth at 10 uM incubated for 48 hrs by sulforhodamine B assay relative to control; details: HCT-116, 48 h, read-out: Activity; method in brief: as §2
[26] = Growth inhibition of human SW620 cells incubated for 48 hrs by sulforhodamine B assay; details: SW-620, 48 h; for TGI: read-out: pTGI (converted); method in brief: as §3
[27] = Growth inhibition of human SNB19 cells assessed as cell growth at 10 uM incubated for 48 hrs by sulforhodamine B assay relative to control; details: SNB-19, 48 h, read-out: Activity; method in brief: as §2
[28] = Growth inhibition of human HOP92 cells incubated for 48 hrs by sulforhodamine B assay; details: HOP-92, 48 h; for TGI: read-out: pTGI (converted); method in brief: as §1
[29] = Growth inhibition of human LOXIMVI cells assessed as cell growth at 10 uM incubated for 48 hrs by sulforhodamine B assay relative to control; details: LOX IMVI, read-out: Activity
Method in brief: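 Single-dose screen in the NCI 60-cell-line panel at one final concentration of 10 µM. Two-day drug exposure with a sulforhodamine B endpoint. Values are growth percent for each cell line.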

SMILES: CC(C)[C@@]12C[C@@H](NC(=O)CO)[C@@](C)(O1)[C@@H]1CC[C@@H](C)[C@H]1[C@@H]2OC(=O)c1ccc2ccccc2c1
- GI50 [1]: 18.6 µM
- LC50 [1]: 89.1 µM
- TGI [1]: 40.7 µM
- growth at 10 µM [2]: 85.3%
- GI50 [3]: 14.8 µM
- CC50 [3]: 56.2 µM
- TGI [3]: 28.8 µM
- growth at 10 µM [4]: 89.3%
- growth at 10 µM [5]: 67.6%
- growth at 10 µM [6]: 102%
- GI50 [7]: 13.8 µM
- LC50 [7]: 56.2 µM
- TGI [7]: 28.2 µM
- GI50 [8]: 20.4 µM
- CC50 [8]: 87.1 µM
- TGI [8]: 41.7 µM
- growth at 10 µM [9]: 63.3%
- growth at 10 µM [10]: 82.5%
- growth at 10 µM [11]: 66.7%
- growth at 10 µM [12]: -18.3%
- GI50 [13]: 17.4 µM
- LC50 [13]: 61.7 µM
- TGI [13]: 32.4 µM
- GI50 [14]: 19.1 µM
- CC50 [14]: 61.7 µM
- TGI [14]: 34.7 µM
- growth at 10 µM [15]: 93.7%
- GI50 [16]: 16.2 µM
- CC50 [16]: 60.3 µM
- TGI [16]: 31.6 µM
- GI50 [17]: 16.6 µM
- LC50 [17]: 61.7 µM
- TGI [17]: 31.6 µM
- GI50 [18]: 16.6 µM
- LC50 [18]: 56.2 µM
- TGI [18]: 30.9 µM
- growth at 10 µM [19]: 101%
- GI50 [20]: 12 µM
- CC50 [20]: 52.5 µM
- TGI [20]: 25.1 µM
- GI50 [21]: 14.5 µM
- CC50 [21]: 85.1 µM
- TGI [21]: 35.5 µM
- GI50 [22]: 16.2 µM
- CC50 [22]: 56.2 µM
- TGI [22]: 30.2 µM
- growth at 10 µM [23]: 100%
- GI50 [24]: 13.2 µM
- LC50 [24]: 85.1 µM
- TGI [24]: 33.1 µM
- growth at 10 µM [25]: 75.7%
- GI50 [26]: 16.6 µM
- LC50 (50% lethal concentration) [26]: 72.4 µM
- TGI [26]: 34.7 µM
- growth at 10 µM [27]: 97.2%
- GI50 [28]: 9.33 µM
- LC50 [28]: 52.5 µM
- TGI [28]: 22.9 µM

SMILES: C/C(=C\C(=O)O[C@H]1[C@@H]2[C@H](C)CC[C@H]2[C@]2(C)O[C@@]1(C(C)C)C[C@H]2NC(=O)CO)c1ccccc1
- GI50 [1]: 25.7 µM
- LC50 [1]: > 100 µM
- TGI [1]: 81.3 µM
- growth at 10 µM [2]: 95.9%
- GI50 [3]: 20.4 µM
- CC50 [3]: > 100 µM
- TGI [3]: > 100 µM
- growth at 10 µM [4]: 97.6%
- growth at 10 µM [6]: 109%
- GI50 [7]: 33.9 µM
- LC50 [7]: > 100 µM
- TGI [7]: > 100 µM
- GI50 [8]: 17.8 µM
- CC50 [8]: > 100 µM
- TGI [8]: 61.7 µM
- growth at 10 µM [9]: 17.5%
- growth at 10 µM [10]: 97.8%
- growth at 10 µM [11]: 84.6%
- growth at 10 µM [12]: -8.92%
- GI50 [13]: 33.9 µM
- LC50 [13]: > 100 µM
- TGI [13]: > 100 µM
- GI50 [14]: 22.9 µM
- CC50 [14]: > 100 µM
- TGI [14]: 83.2 µM
- growth at 10 µM [15]: 98.7%
- GI50 [16]: 74.1 µM
- CC50 [16]: > 100 µM
- TGI [16]: > 100 µM
- GI50 [17]: 34.7 µM
- LC50 [17]: > 100 µM
- TGI [17]: > 100 µM
- GI50 [18]: 19.5 µM
- LC50 [18]: 95.5 µM
- TGI [18]: 43.7 µM
- growth at 10 µM [19]: 92.4%
- GI50 [20]: 18.6 µM
- CC50 [20]: > 100 µM
- TGI [20]: > 100 µM
- GI50 [21]: 19.5 µM
- CC50 [21]: > 100 µM
- TGI [21]: 56.2 µM
- GI50 [22]: 60.3 µM
- CC50 [22]: > 100 µM
- TGI [22]: > 100 µM
- growth at 10 µM [23]: 104%
- GI50 [24]: 61.7 µM
- LC50 [24]: > 100 µM
- TGI [24]: > 100 µM
- growth at 10 µM [25]: 101%
- GI50 [26]: 45.7 µM
- LC50 (50% lethal concentration) [26]: > 100 µM
- TGI [26]: > 100 µM
- growth at 10 µM [27]: 108%
- growth at 10 µM [29]: 100%
- GI50 [28]: 21.9 µM
- LC50 [28]: > 100 µM
- TGI [28]: 81.3 µM
